# Source: PubChem (several laboratories)
# Scp-1 inhibitor: Scp-1 phosphatase inhibitors, primary screen, biochemical, colorimetric, uHTS; Carboxy-terminal domain RNA polymerase II polypeptide A small phosphatase 1 (Homo …; Recombinant Scp1, phosphopeptide, malachite green phosphate absorbance; inhibition, % at 20 µM; 340,000 tested, 0.88% active;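 active = inhibition above about 50% at 20 µM, limit read from the data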;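 note: plate controls were DMSO wells with enzyme for no effect and wells lacking enzyme for full effect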
#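 System: SCP-1 catalytic domain; Reagent: Phospho 17-mer peptide substrate; Doses: one concentration, 20 µM, with 1.0% DMSO; Incubation: 45 min room-temperature reaction, 5 min colour, 30 min stabiliser; Signal: Phosphate-binding colour reagent, absorbance read at 630 nm.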
# LMPTP block: LMPTP phosphatase inhibitors, primary screen, biochemical, fluorescence intensity, uHTS. recombinant LMPTP-A, OMFP fluorogenic substrate. inhibition, % at 20 µM. 360,000 tested, 0.22% active. AID 651560, 2012;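 active = compounds that cut the enzyme signal by at least half of the control window in the single-dose screen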;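 note: plate controls were DMSO wells with enzyme plus substrate for no effect and substrate without enzyme for full effect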
#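 Assay system: LMPTP-A enzyme. Input: 0.625 nM LMPTP-A final. Probe or stimulus: 400 µM OMFP. Compound dosing: single 20 µM dose. Schedule: 50 min dark incubation at room temperature. Detection: fluorescence intensity of OMFP turnover product. Read-out: percent inhibition versus substrate-only and uninhibited controls. Benchmarks: no-enzyme low control, uninhibited high control.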
# STEP inh: STEP phosphatase inhibitors, primary screen, biochemical, fluorescence intensity, uHTS; inhibition, % at 20 µM; Tyrosine-protein phosphatase non-receptor type 5 (Homo sapiens), P54829; recombinant STEP, OMFP fluorogenic substrate; 360,000 tested, 0.25% active;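 active = inhibition at 20 µM, scaled per plate between control wells, above about 37%, limit read from the data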;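 note: 0% = DMSO with enzyme and substrate and 100% = substrate only without enzyme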
#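 Measure: Control-normalized % inhibition with plate pattern correction | Test system: STEP phosphatase, cell-free reaction | Medium: pH 6.0 Bis-Tris with DTT and Tween 20 | Technique: Fluorescence, 480/540 nm | Times: Reaction 20 min, ambient temperature | Doses: Single compound dose of 20 µM, 1% DMSO final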
# DNMT1 inh: human DNMT1 methyltransferase inhibitors, primary screen, biochemical, molecular beacon, fluorescence, HinP1I cleavage, uHTS. DNA (cytosine-5)-methyltransferase 1 (Homo sapiens), P26358. 360,000 tested, 0.83% active. inhibition (reported as % activation of signal), % at 10 µM. AID 588458, 2011; in the data active = inhibition above about 50%
# Target sequence (P26358 504-1616 limits assumed): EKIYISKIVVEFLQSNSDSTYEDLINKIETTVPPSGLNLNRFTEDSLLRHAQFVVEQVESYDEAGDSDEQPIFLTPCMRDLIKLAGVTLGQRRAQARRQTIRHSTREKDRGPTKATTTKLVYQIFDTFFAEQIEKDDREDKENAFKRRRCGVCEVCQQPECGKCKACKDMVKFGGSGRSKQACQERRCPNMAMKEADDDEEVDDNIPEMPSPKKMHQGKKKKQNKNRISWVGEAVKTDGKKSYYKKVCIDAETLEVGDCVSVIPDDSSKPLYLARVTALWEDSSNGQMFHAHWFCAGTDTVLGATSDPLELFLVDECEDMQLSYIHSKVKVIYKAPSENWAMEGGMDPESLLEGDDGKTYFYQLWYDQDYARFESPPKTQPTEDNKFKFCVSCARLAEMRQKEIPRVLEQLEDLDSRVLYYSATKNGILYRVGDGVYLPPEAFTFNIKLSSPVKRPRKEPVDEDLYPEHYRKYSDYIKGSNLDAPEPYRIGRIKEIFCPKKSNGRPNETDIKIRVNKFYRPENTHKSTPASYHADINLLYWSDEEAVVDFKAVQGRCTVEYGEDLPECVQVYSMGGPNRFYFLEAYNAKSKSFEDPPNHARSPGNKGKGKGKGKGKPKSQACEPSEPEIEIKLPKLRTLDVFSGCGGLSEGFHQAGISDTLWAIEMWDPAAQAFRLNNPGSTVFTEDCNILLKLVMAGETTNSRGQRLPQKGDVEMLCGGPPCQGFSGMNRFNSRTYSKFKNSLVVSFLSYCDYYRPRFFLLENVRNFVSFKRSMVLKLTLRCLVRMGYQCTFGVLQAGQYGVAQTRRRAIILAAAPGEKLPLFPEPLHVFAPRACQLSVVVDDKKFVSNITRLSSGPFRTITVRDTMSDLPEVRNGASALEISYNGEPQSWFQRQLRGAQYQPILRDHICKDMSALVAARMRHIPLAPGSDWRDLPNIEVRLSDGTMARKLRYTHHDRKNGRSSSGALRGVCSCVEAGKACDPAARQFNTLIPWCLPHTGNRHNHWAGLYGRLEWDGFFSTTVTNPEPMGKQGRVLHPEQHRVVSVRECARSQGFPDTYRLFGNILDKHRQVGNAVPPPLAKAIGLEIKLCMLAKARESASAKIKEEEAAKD
# SUMO1 PPI mod: modulators of SUMO1 protein-protein interactions, primary screen, biochemical, uHTS. Small ubiquitin-related modifier 1 (Homo sapiens), P63165. SUMO1 binding to a labelled peptide, TR-FRET, 1 h. inhibition, % at 20 µM. 360,000 tested, 0.33% active. AID 602429, 2012; in the data active = inhibition above about 37%
# GRK2 inh: compounds blocking aptamer binding on GRK2 – biochemical, human GRK2, bead flow cytometry, HTS, primary screen; Beta-adrenergic receptor kinase 1 (Homo sapiens), P25098; inhibition of aptamer binding, % at 10 µM; FAM-aptamer displacement from GRK2; 330,000 tested, 0.59% active; AID 488847, 2010;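 active = inhibition of aptamer binding above 40%, roughly 3 SD of noise, on plates passing a quality check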;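 note: median bead fluorescence of bound FAM aptamer so fluorescent compounds give negative values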
# DNMT1 interf DR: spectral interference with molecular beacon fluorescence, dose response, artefact control for DNMT1 inhibitor project, biochemical, fluorescent molecular beacon. shares compounds with DNMT1 inh. spectral interference counter-screen. IC50, µM. 200 tested, under 10 active. AID 602382, 2012; call rule not given here
# DNMT1 inh conf: DNMT1 methyltransferase inhibitor retest, confirmation, biochemical, molecular beacon, fluorescence, single concentration | inhibition, % at 10 µM | shares compounds with DNMT1 inh | AID 602385, 2012 | 2,300 tested, 8% active | DNMT1 molecular beacon HinP1I cleavage;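 active = average inhibition of at least 30% in the single-concentration confirmation test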
# DNMT1 interf: counter-screen for DNMT1 inhibitors: spectral interference | DNMT1 molecular beacon spectral interference counterscreen, fluorescence 485/520 | activation (fluorescence interference), % at 10 µM | 2,300 tested, 1% active | shares compounds with DNMT1 inh;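 active = activation of at least 30% at 10 µM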;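 note: DNMT1 catalytic domain with a HinP1I cleavage step and a FAM/dabcyl DNA beacon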
# Active calls of the source: *; . = no result shown. Most compounds without a hit are left out; they make up all but 2.2% or so of the library.
SMILES,Scp-1 inhibitor,LMPTP block,STEP inh,DNMT1 inh,SUMO1 PPI mod,GRK2 inh,DNMT1 inh conf,DNMT1 interf,others
CC1=C(C(=O)N2CCCCCC2)CC(CC(=O)NCCCN(C)C)C(=O)N1Cc1ccc(F)cc1 (stereo not drawn),.,-5,.,.,6,.,.,.,
CC1(C(=O)NS(=O)(=O)c2ccc3c(c2)CCO3)CCN1C(=O)COc1ccc(Cl)cc1 (stereo not drawn),.,-3,-2,85*,2,.,4,6,
OCCC1CN(Cc2cccc3c2OCO3)CCN1Cc1ccccc1 (stereo not drawn),-4,0,0,-1,1,2,.,.,
Cc1ccccc1OCc1nnc(SCC(=O)Nc2ccc3nc(SCC(=O)Nc4ccccc4)sc3c2)n1C,-1,1,0,56*,2,0,2,-1,
COCCCN(C(=O)c1ccco1)c1nc(-c2ccc(OC)cc2)cs1,-12,3,-1,-5,7,4,.,.,
CCc1nn(CC(=O)NCCCc2ccccc2)c(=O)c2cc3cc(F)ccc3n12,-5,3,1,51*,5,0,0,-1,
Cc1ccc(C)n1-c1sc2c(c1C(=O)O)CCCC2,43,0,5,97*,7,25,11,-2,
O=C(COC(=O)c1ccc(F)cc1F)NCc1ccc2c(c1)OCO2,-3,-2,-1,2,0,0,.,.,
CN(C)C(=O)c1cccc(COc2ccc(N3C(N)=NC(N)=NC3(C)C)cc2Cl)c1,.,-1,2,4,1,.,.,.,
CN(CCCS(=O)(=O)[O-])c1ccc(/C=C/c2ccc3ccccc3[n+]2C)cc1,36,1,1,6,-39,0,.,.,
C[C@H](c1ccccc1)N1C[C@H](COCc2ccccc2)Oc2cc(N3CCC[C@H]3C(N)=O)ccc2S1(=O)=O,.,2,.,.,5,.,.,.,
COc1ccc(CC(=O)Nc2ccc(-c3noc(-c4ccc(Cl)cc4)n3)cc2)cc1,10,22,6,51*,15,0,4,-5,
COc1cc(C(=O)NNC(=O)C2CCC2)cc(OC)c1OC,12,-2,-2,4,0,5,.,.,
NNC(=O)c1nc[nH]c1C(=O)Nc1ccccc1,-1,-3,0,66*,2,4,0,16,
CC(=O)N1N=C(c2ccccc2)CC1c1ccccc1 (stereo not drawn),-7,1,5,88*,-2,1,7,6,
C=CCn1c(N)c(C(=O)OC(C)CC)c2nc3ccccc3nc21 (stereo not drawn),1,9,1,70*,38,.,8,7,
O=C(O)c1ccc(-n2cccc2/C=C2/NC(=O)N(c3cccc(Cl)c3)C2=O)cc1,77*,47,43*,94*,-2,.,84*,-4,DNMT1 interf DR=>99
Cc1ccc(S(=O)(=O)NC(=O)N2CCCC2)cc1,-5,-1,0,5,-1,.,.,.,
CCCCCCCCN1C(=O)[C@H](CC(=O)NCCCOC)C[C@@]2(C(=O)OC)CCCCC=C12,.,0,.,.,6,.,.,.,
CC(/C=C1\SC(=S)N(CCCC(=O)Nc2ccc(C(=O)O)c(O)c2)C1=O)=C\c1ccccc1,10,.,.,.,.,3,.,.,
O=C(O)CCCCN1C(=O)/C(=C\c2ccc(OCc3ccccc3)c(OCc3ccccc3)c2)SC1=S,1,35,4,81*,13,100*,15,-2,
CCCCc1c(-c2ccccc2F)ncn1CCc1ccccc1OC,.,5,.,.,9,.,.,.,
O=C(C[C@H]1CC[C@@H](NC(=O)C2CC2)[C@@H](CO)O1)NCc1ccccc1Cl,.,0,.,.,4,.,.,.,
CC1=C(C(=O)OC(C)C)C(c2ccc(Cl)cc2)n2c(sc(=Cc3ccc(OCC(=O)O)cc3)c2=O)=N1 (stereo not drawn),.,88*,87*,104*,106*,.,105*,-1,DNMT1 interf DR=>99
Cc1[nH]n(-c2ccccc2)c(=O)c1N=Nc1cccc([N+](=O)[O-])c1,10,3,1,-6,-18,0,.,.,
SMILES,Scp-1 inhibitor,LMPTP block,STEP inh,DNMT1 inh,SUMO1 PPI mod,GRK2 inh,DNMT1 inh conf,DNMT1 interf,others
C[C@H](O)CNC(=O)c1[nH]cnc1C(=O)N[C@@H](C)c1ccccc1,.,-1,-2,5,5,.,.,.,
O=C1NCCN(Cc2ccc(F)cc2)C1CC(=O)N1CC=C(c2ccccc2)CC1 (stereo not drawn),-6,-1,-1,-7,-4,3,.,.,
O=C1NN(c2cccc(Br)c2)C(=O)/C1=C\c1ccc(O)cc1,-11,0,6,5,-1,2,.,.,
CCCCCc1c(-c2ccc(Br)cc2)ncn1CCc1ccccc1OC,.,10,.,.,1,.,.,.,
COC(=O)c1sccc1NC(=O)c1cc(-c2cccc(C)c2)nc2ccccc12,7,1,-5,50*,-2,1,0,-12,
O=C(COc1ccccc1[N+](=O)[O-])Nc1ccc(NC(=O)c2cc3ccccc3o2)cc1,29,20,13,59*,35,0,2,-4,
O=C(/C=C/c1ccc(Br)cc1)NC(=S)Nc1ccc(S(=O)(=O)Nc2nccs2)cc1,-3,16,-3,86*,94*,2,67*,-2,DNMT1 interf DR=>99
CC(C)=CCCC(C)c1cc(C(=O)NCCc2ccc(O)cc2)c(N)s1 (stereo not drawn),.,2,.,.,-1,.,.,.,
CCOC(=O)C1CCCN(C(=O)c2cc3c(=O)n4ccccc4nc3s2)C1 (stereo not drawn),2,1,-1,87*,-34,4,2,4,
C=CCn1c(CSc2ccccc2[N+](=O)[O-])n[nH]c1=S,17,43,6,70*,20,5,0,-3,
Cc1sc(NC(=O)c2sc3nc4c(C)cccc4cc3c2N)c(C#N)c1C,-4,3,3,88*,6,0,9,-1,
Cc1ccc(NC(=O)CSc2ncc(-c3ccccc3)n2C(=O)c2ccccc2)cc1,-2,3,2,5,-3,2,.,.,
CC(C)OCCCNC(=O)CN1C(=O)CSc2ccc(S(=O)(=O)N3CCCCC3)cc21,-1,-2,-2,69*,9,1,8,-2,
